The results in this text go back to ChEMBL document CHEMBL4673224, “Synthesis of 7-benzylguanosine cap-analogue conjugates for eIF4E targeted degradation” (Eur J Med Chem, 2019).

Test [1] addresses Eukaryotic translation initiation factor 4E (Homo sapiens) (UniProt P06730). As to the kind of experiment: Inhibition of eIF4E binding to m7GDP in immobilized resin with HEK293 lysate at 500 uM by western blot analysis based competitive binding assay. The format is subcellular. Conditions: time 12.0 hrs. In outline: (§1)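 350 μg protein bound to m7GDP agarose for 2 h at 4 °C, washed, then exposed to compound in Buffer A overnight. Bound protein eluted in LDS buffer and probed with anti-eIF4E antibody. m7GDP is the positive control and DMSO the negative control.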
In general terms: A western blot detects proteins with antibodies after separation by electrophoresis.

In test [2] the target is T1, Protein cereblon/Eukaryotic translation initiation factor 4E (Homo sapiens) (UniProt P06730+Q96SW2). As to the kind of experiment: Protac activity at E3-ligase/eIF4E in human K562 cells assessed as intracellular eIF4E degradation by Western blot analysis. Format: cell-based.
Test [3] has as its target Eukaryotic translation initiation factor 4E (Homo sapiens) (UniProt P06730). The experiment in a line: Inhibition of eIF4E binding to m7GDP in immobilized resin with HEK293 lysate by western blot analysis based competitive binding assay. The format is subcellular. Conditions: dose 50-500 µM. In outline:
as §1

In test [4] the target is T1, Protein cereblon/Eukaryotic translation initiation factor 4E (Homo sapiens). The experiment in a line: Protac activity at E3-liagse/eIF4E in human MDA-MB-231 cells assessed as reduction in eIF4E protein level at 25 to 200 uM after 24 to 72 hrs. The format is cell-based. Conditions: dose 25-200 µM, time 24-72 hrs. In outline: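 MDA-MB-231 cells are grown in RPMI-1640 with 10% FBS and 1 mM glutamine at 37 °C under 5% CO2. Cells are exposed to compound at 25–200 μM for 24–72 h, and eIF4E protein level is then assessed.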

The target of test [5] is Eukaryotic translation initiation factor 4E (Homo sapiens) (UniProt P06730). As to the kind of experiment: Inhibition of eIF4E binding to m7GMP in immobilized resin with HEK293 lysate at 500 uM by western blot analysis based competitive binding assay. Format: subcellular. In outline:
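Cap pull-down is carried out on m7GMP agarose. HEK293 lysate is freeze-thawed thrice and cleared at 20,000 × g, and 350 μg protein is loaded for 2 h at 4 °C. After washes, the resin is incubated overnight with 500 μM compound in Buffer A (50 mM HEPES-KOH pH 7.5, 150 mM KCl). eIF4E remaining on the resin is read by anti-eIF4E western blot. m7GMP is the positive control and DMSO the negative control.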

The source made the active and inactive calls. The calls are words filed in the database; no cut-off is given here.

T1 sequence (P06730 whole entry, looked up): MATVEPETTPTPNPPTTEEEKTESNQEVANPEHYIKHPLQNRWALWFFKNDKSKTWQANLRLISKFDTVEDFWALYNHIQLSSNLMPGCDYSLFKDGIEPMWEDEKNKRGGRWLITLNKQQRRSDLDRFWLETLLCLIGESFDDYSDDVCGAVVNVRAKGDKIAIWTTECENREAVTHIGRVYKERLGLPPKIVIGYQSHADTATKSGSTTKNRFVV
T1 sequence (Q96SW2 whole entry, looked up): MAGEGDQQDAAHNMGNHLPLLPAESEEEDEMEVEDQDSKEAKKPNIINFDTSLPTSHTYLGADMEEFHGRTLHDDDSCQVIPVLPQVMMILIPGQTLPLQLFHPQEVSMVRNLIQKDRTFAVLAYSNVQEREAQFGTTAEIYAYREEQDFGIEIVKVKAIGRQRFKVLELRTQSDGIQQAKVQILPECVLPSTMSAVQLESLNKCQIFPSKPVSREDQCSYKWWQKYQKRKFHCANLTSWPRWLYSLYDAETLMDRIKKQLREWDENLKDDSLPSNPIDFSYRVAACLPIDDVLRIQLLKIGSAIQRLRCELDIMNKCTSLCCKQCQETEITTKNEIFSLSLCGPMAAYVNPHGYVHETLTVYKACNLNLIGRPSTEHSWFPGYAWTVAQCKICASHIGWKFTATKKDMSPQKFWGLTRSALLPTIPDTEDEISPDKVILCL
Sequence of Eukaryotic translation initiation factor 4E (Homo sapiens) (P06730 whole entry): as the sequence (P06730 whole entry, looked up) above

In the case of `Nc1nc2c(ncn2[C@@H]2O[C@H](COP(=O)(O)OP(=O)(O)NCCOCCOCCOCCC(=O)Nc3cccc4c3CN(C3CCC(=O)NC3=O)C4=O)[C@@H](O)[C@H]2O)c(=O)[nH]1` (stereo partly drawn), the inhibition result in test [1] was “inactive”. Also, the result in test [2] was inactive. In the case of `Nc1nc2c(ncn2[C@@H]2O[C@H](COP(=O)(O)OP(=O)(O)NCCCCCC(=O)Nc3cccc4c3CN(C3CCC(=O)NC3=O)C4=O)[C@@H](O)[C@H]2O)c(=O)[nH]1` (stereo partly drawn), the inhibition entry in test [1] is “inactive”. For the compound `Nc1nc2c(c(=O)[nH]1)[n+](Cc1ccccc1)cn2[C@@H]1O[C@H](COP(=O)(O)OP(=O)(O)NCCCCCC(=O)Nc2cccc3c2CN(C2CCC(=O)NC2=O)C3=O)[C@@H](O)[C@H]1O` (stereo partly drawn), the inhibition entry in test [1] was “Active”. Also, in test [3], the inhibition entry is “Dose-dependent effect”. Further, in test [4], the outcome was inactive. `Nc1nc2c(c(=O)[nH]1)[n+](Cc1ccc(F)cc1)cn2[C@@H]1O[C@H](COP(=O)(O)NCCCCCC(=O)Nc2cccc3c2CN(C2CCC(=O)NC2=O)C3=O)[C@@H](O)[C@H]1O` (stereo partly drawn): the inhibition result in test [5] was “inactive”. Take `Cc1ncsc1-c1ccc(CNC(=O)C2C[C@H](O)CN2C(=O)[C@@H](NC(=O)CCCCCNP(=O)(O)OP(=O)(O)OC[C@H]2O[C@@H](n3cnc4c(=O)[nH]c(N)nc43)[C@H](O)[C@@H]2O)C(C)(C)C)cc1` (stereo partly drawn): in test [1], the inhibition entry is “inactive”. Besides, the outcome in test [2] was inactive. Regarding `Nc1nc2c(c(=O)[nH]1)[n+](Cc1ccccc1)cn2[C@@H]1O[C@H](COP(=O)(O)NCCCCCC(=O)Nc2cccc3c2CN(C2CCC(=O)NC2=O)C3=O)[C@@H](O)[C@H]1O` (stereo partly drawn), the inhibition result in test [5] was “inactive”. On the same count and under the same terms, as for `Nc1nc2c(ncn2[C@@H]2O[C@H](COS(=O)(=O)NC(=O)CCC(=O)NCCCCCC(=O)Nc3cccc4c3CN(C3CCC(=O)NC3=O)C4=O)[C@@H](O)[C@H]2O)c(=O)[nH]1` (stereo partly drawn), the entry is “inactive”. Regarding `Nc1nc2c(c(=O)[nH]1)[n+](Cc1ccc(F)cc1)cn2[C@@H]1O[C@H](COP(=O)(O)OP(=O)(O)NCCCCCC(=O)Nc2cccc3c2CN(C2CCC(=O)NC2=O)C3=O)[C@@H](O)[C@H]1O` (stereo partly drawn), the inhibition result in test [1] is “Active”. The result in test [4] was inactive. For the compound `Cc1ncsc1-c1ccc(CNC(=O)C2C[C@H](O)CN2C(=O)[C@@H](NC(=O)CCCCCNP(=O)(O)OP(=O)(O)OC[C@H]2O[C@@H](n3c[n+](Cc4ccccc4)c4c(=O)[nH]c(N)nc43)[C@H](O)[C@@H]2O)C(C)(C)C)cc1` (stereo partly drawn), in test [1], the inhibition entry was “Active”. Also, the result in test [2] and in test [4] was inactive.

For the compound `Nc1nc2c(c(=O)[nH]1)[n+](Cc1ccc(F)cc1)cn2[C@@H]1O[C@H](COP(=O)(O)OP(=O)(O)NCCOCCOCCOCCC(=O)Nc2cccc3c2CN(C2CCC(=O)NC2=O)C3=O)[C@@H](O)[C@H]1O` (stereo partly drawn), in test [1], the inhibition entry was “Active”. Further, the result in test [2] and in test [4] was inactive. Regarding `Nc1nc2c(ncn2[C@@H]2O[C@H](COP(=O)(O)NCCCCCC(=O)Nc3cccc4c3CN(C3CCC(=O)NC3=O)C4=O)[C@@H](O)[C@H]2O)c(=O)[nH]1` (stereo partly drawn), the inhibition entry in test [5] was “inactive”. Same read-out and setting: as for `Nc1nc2c(c(=O)[nH]1)[n+](Cc1ccc(F)cc1)cn2[C@@H]1O[C@H](COS(=O)(=O)NC(=O)CCC(=O)NCCCCCC(=O)Nc2cccc3c2CN(C2CCC(=O)NC2=O)C3=O)[C@@H](O)[C@H]1O` (stereo partly drawn), the entry is “inactive”. With `Cc1ncsc1-c1ccc(CNC(=O)C2C[C@H](O)CN2C(=O)[C@@H](NC(=O)CCCCCNP(=O)(O)OP(=O)(O)OC[C@H]2O[C@@H](n3c[n+](Cc4ccc(F)cc4)c4c(=O)[nH]c(N)nc43)[C@H](O)[C@@H]2O)C(C)(C)C)cc1` (stereo partly drawn), the inhibition result in test [1] was “Active”. The result in test [2] and in test [4] was inactive.

Take `Nc1nc2c(ncn2[C@@H]2O[C@H](COP(=O)(O)OP(=O)(O)NCCOCCOCCOCCOCCOCCOCCOCCC(=O)Nc3cccc4c3CN(C3CCC(=O)NC3=O)C4=O)[C@@H](O)[C@H]2O)c(=O)[nH]1` (stereo partly drawn): the inhibition result in test [1] is “inactive”. With `Nc1nc2c(c(=O)[nH]1)[n+](Cc1ccccc1)cn2[C@@H]1O[C@H](COP(=O)(O)OP(=O)(O)NCCOCCOCCOCCC(=O)Nc2cccc3c2CN(C2CCC(=O)NC2=O)C3=O)[C@@H](O)[C@H]1O` (stereo partly drawn), the inhibition result in test [1] was “Active”. Besides, the result in test [2] and in test [4] was inactive.

Regarding `Nc1nc2c(c(=O)[nH]1)[n+](Cc1ccccc1)cn2[C@@H]1O[C@H](COP(=O)(O)OP(=O)(O)NCCOCCOCCOCCOCCOCCOCCOCCC(=O)Nc2cccc3c2CN(C2CCC(=O)NC2=O)C3=O)[C@@H](O)[C@H]1O` (stereo partly drawn), the inhibition entry in test [1] was “Active”. Besides, in test [4], the result was inactive. The corresponding values for `Nc1nc2c(c(=O)[nH]1)[n+](Cc1ccc(F)cc1)cn2[C@@H]1O[C@H](COP(=O)(O)OP(=O)(O)NCCOCCOCCOCCOCCOCCOCCOCCC(=O)Nc2cccc3c2CN(C2CCC(=O)NC2=O)C3=O)[C@@H](O)[C@H]1O` (stereo partly drawn) are “Active” and “inactive”. With `Nc1nc2c(c(=O)[nH]1)[n+](Cc1ccccc1)cn2[C@@H]1O[C@H](COS(=O)(=O)NC(=O)CCC(=O)NCCCCCC(=O)Nc2cccc3c2CN(C2CCC(=O)NC2=O)C3=O)[C@@H](O)[C@H]1O` (stereo partly drawn), in test [5], the inhibition entry is “inactive”.
